Active and inactive are the calls of the source. The rule behind the calls is not given here.
Legend:
[1] = AUC (0 to infinity) in male Sprague-Dawley rat at 10 mg/kg, po measured upto 24 hrs by triple quadrupole mass spectrometric analysis; type: ADME, organism-based; conditions: in vivo
Procedure, shortened: (§1)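 Male SD rats (8 weeks, 200 g ± 20 g), n = 3 per route. Oral: 10 mg/kg by gavage in 0.05 % DMSO/normal saline, tail-vein blood at 13 times from 10 min to 24 h. IV: 1 mg/kg tail vein in 5 % DMSO/30 % PEG400/65 % saline, 14 samples from 5 min to 24 h. Heparinised plasma precipitated with acetonitrile containing internal standard. Non-compartmental analysis on mean concentrations.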

[2] = system: Mus musculus; experiment: Protection against LPS-induced C57BL/6 mouse model of acute lung injury assessed as reduction in IL-6 level in serum at 20 mg/kg, po administered 3 times for every 12 hrs followed by LPS stimulation at 5 mg/kg and measured after 6 hrs by ELISA; type: functional, organism-based; conditions: time 30.0 hrs
Procedure, shortened: (§2)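 C57BL/6 mice, 6 per group. Gavaged at 20 mg/kg three times at 12 h intervals; controls received saline, and dexamethasone 20 mg/kg served as reference. After the last dose, LPS 5 mg/kg given intratracheally. At 6 h, blood collected for serum IL-6 by ELISA. Left lung lavaged with 3 × 200 μL saline, and BALF assayed for IL-6, total protein and neutrophil count. Mean ± SEM, n = 6.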

[3] = system: Mus musculus; experiment: Antiinflammatory activity in DSS-induced male C57BL/6 mouse model of inflammatory bowel disease assessed as normal appearance of crypt cells at 20 mg/kg, IG administered with compound and DSS for 7 days followed by DSS replacement with distilled water for 3 days by H and E staining based analysis; type: functional, organism-based; conditions: time 10.0 day
[4] = Cmax in male Sprague-Dawley rat at 1 mg/kg, iv measured upto 24 hrs by triple quadrupole mass spectrometric analysis; type: ADME, organism-based; conditions: in vivo; procedure, shortened: as §1
[5] = system: Mus musculus; experiment: Antiinflammatory activity in DSS-induced male C57BL/6 mouse model of inflammatory bowel disease assessed as decrease in disease index at 20 mg/kg, IG administered with compound and DSS for 7 days followed by DSS replacement with distilled water for 3 days; type: functional, organism-based; conditions: time 10.0 day
[6] = Acute toxicity in male ICR mouse assessed as reduction in body weight at 500 to 1000 mg/kg, po administered daily for 10 days and measured daily for 2 to 10 days; type: organism-based; conditions: in vivo, 240 h, dose 500-1000 mg/kg, time 10 day
Procedure, shortened: (§3)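 Male ICR mice (8 weeks, 30 g ± 2 g), acclimatised 1 week, randomised into 1000 mg/kg, 500 mg/kg and untreated control groups (n = 24 total). Dosed by daily gavage, compound dissolved in 0.5 % DMSO then added to normal saline. Body weight and behaviour recorded daily. Euthanised after 10 days; heart, liver, spleen, lung and kidney examined by H&E staining.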

[7] = Acute toxicity in male ICR mouse assessed as histopathological changes in liver at 500 to 1000 mg/kg, po administered daily for 10 days by H and E staining based analysis; type: organism-based; conditions: in vivo, 240 h, dose 500-1000 mg/kg, time 10 day; procedure, shortened: as §3
[8] = Acute toxicity in male ICR mouse assessed as reduction in body weight at 500 to 1000 mg/kg, po administered daily and measured on day 1; type: organism-based; conditions: in vivo, 24 h, dose 500-1000 mg/kg, time 1 day; procedure, shortened: as §3
[9] = system: Mus musculus; experiment: Protection against LPS-induced C57BL/6 mouse model of acute lung injury assessed as reduction in interstitial edema in lungs at 20 mg/kg, po administered 3 times for every 12 hrs followed by LPS stimulation at 5 mg/kg and measured after 6 hrs by H and E staining based analysis; type: functional, organism-based; conditions: time 30.0 hrs
Procedure, shortened: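 LPS-induced ALI in C57BL/6 mice: 20 mg/kg orally three times at 12 h intervals, then intratracheal LPS 5 mg/kg, killed at 6 h. Lungs paraffin-embedded, cut into 5 μm sections and H&E stained. Viewed at ×20.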

[10] = system: TGF-beta-activated kinase 1 (MAP3K7); experiment: Inhibition of TAK1 (unknown origin) at 10 uM relative to control; conditions: Homo sapiens
[11] = system: Mus musculus; experiment: Protection against LPS-induced C57BL/6 mouse model of acute lung injury assessed as reduction in number of neutrophils in BALF at 20 mg/kg, po administered 3 times for every 12 hrs followed by LPS stimulation at 5 mg/kg and measured after 6 hrs; type: functional, organism-based; conditions: time 30.0 hrs; procedure, shortened: as §2
[12] = system: J774.A1; experiment: Inhibition of LPS-induced NF-kappaB activation in mouse J774.A1 cells assessed as reduction in IkappaBalpha degradation at 5 to 20 uM pretreated for 2 hrs followed by LPS stimulation and measured after 30 mins by Western blot analysis; type: cell-based; conditions: dose 5-20 µM, time 2.5 hrs
Procedure, shortened: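 J774A.1 macrophages pretreated with 20, 10 or 5 μM for 2 h, then LPS 0.5 μg/mL for 30 min. RIPA lysates quantified by Bradford. 40 μg run on 12.5 % SDS-PAGE and transferred to PVDF. Blocked 1.5 h in BSA, primary antibody overnight at 4 °C, secondary 2 h at room temperature, detected by ECL.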

[13] = system: Mus musculus; experiment: Protection against LPS-induced C57BL/6 mouse model of acute lung injury assessed as reduction in protein level in BALF at 20 mg/kg, po administered 3 times for every 12 hrs followed by LPS stimulation at 5 mg/kg and measured after 6 hrs; type: functional, organism-based; conditions: time 30.0 hrs; procedure, shortened: as §2

Structure (SMILES): CC(=O)N1CCN(CCOc2cc(=O)oc3ccccc23)CC1
- AUC(0-inf) [1]: 3260 ng·h/mL
- Activity [2]: Active
- Activity [3]: Active
- Cmax [4]: 2030 ng/mL
- Activity [5]: Active
- Activity [6]: Non-Toxic
- Activity [7]: Non-Toxic
- Activity [8]: Toxic
- Activity [9]: Active
- inhibition [10]: 1.05%
- Activity [11]: Active
- inhibition [12]: inactive
- Activity [13]: Active

Reference: ChEMBL document CHEMBL5500386, “Design, synthesis and bioactivity evaluation of 4-hydroxycoumarin derivatives as potential anti-inflammatory agents against acute lung injury and colitis” (Eur J Med Chem, 2024)
